Source: PubChem BioAssay
Most compounds without a hit are left out; they make up all but 0.79% or so of the library.
bIAP inhibitor: bovine intestinal alkaline phosphatase inhibitors, primary screen, selectivity assay for TNAP inhibitor project, biochemical, bovine IAP, CDP-star luminescence. inhibition, % at 20 µM. purified bovine IAP, 30 min. AID 1019, 2008. 190,000 tested, under 10 active. alkaline phosphatase, intestinal [Bos taurus];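 active = over 50% inhibition of intestinal alkaline phosphatase at 20 µM in the single-dose screen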
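Assay system: bovine IAP enzyme; medium: DEA buffer 100 mM, pH 9.8, with MgCl2 1.0 mM, ZnCl2 0.02 mM; doses: 20 µM single dose; incubation: enzyme reaction for 30 min at room temperature; detection: CDP-star luminescence signal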
hIAP act: human IAP activators, primary screen, biochemical, luminescence, uHTS. 330,000 compounds, 0.16% hits. activation factor at 10 µM. purified human IAP, CDP-Star luminescence, 30 min; stronger effect = higher value; 1 = vehicle-only enzyme, 0 = enzyme-free background. AID 2524, 2010. Intestinal-type alkaline phosphatase (Homo sapiens), P09923;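 active = activation factor of the enzyme at least 2-fold when tested at 20 µM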
Target sequence (P09923 whole entry, looked up): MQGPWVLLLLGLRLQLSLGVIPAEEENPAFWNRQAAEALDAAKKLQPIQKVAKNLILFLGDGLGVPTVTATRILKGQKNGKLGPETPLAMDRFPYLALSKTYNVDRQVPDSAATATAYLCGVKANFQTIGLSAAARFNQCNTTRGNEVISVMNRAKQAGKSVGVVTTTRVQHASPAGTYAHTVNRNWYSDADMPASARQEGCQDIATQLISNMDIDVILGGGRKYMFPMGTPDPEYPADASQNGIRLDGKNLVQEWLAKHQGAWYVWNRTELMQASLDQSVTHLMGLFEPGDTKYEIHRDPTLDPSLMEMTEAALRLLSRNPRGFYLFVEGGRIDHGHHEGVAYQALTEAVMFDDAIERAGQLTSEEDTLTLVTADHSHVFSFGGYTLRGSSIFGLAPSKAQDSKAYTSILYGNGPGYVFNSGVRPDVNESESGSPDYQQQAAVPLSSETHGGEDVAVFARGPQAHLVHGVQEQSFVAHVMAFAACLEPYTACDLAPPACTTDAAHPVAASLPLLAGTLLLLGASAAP
mIAP inh: inhibitors of mouse IAP, primary screen, biochemical, luminescence, uHTS; intestinal alkaline phosphatase [Mus musculus]; purified mouse IAP, CDP-Star luminescence, 30 min; inhibition, % at 10 µM; 330,000 compounds, 0.2% hits; AID 2806, 2010;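 active = inhibition of at least 40% at 10 µM in the primary screen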
hIAP inh: human IAP inhibitors, primary screen, biochemical, luminescence, uHTS; Intestinal-type alkaline phosphatase (Homo sapiens), P09923; purified IAP, CDP-Star luminescence, 30 min; inhibition, % at 10 µM; 330,000 compounds, 0.12% hits;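 active = inhibition reaching a set limit with compound at 10 µM in the primary screen, cut at about 35% in these data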
bIAP activator: bovine intestinal alkaline phosphatase activators, primary screen, biochemical, bovine IAP, CDP-star luminescence. alkaline phosphatase, intestinal [Bos taurus]. purified bovine IAP, 30 min; stronger effect = higher value; fold of DMSO-control signal, blank-subtracted. activation factor at 20 µM. 200,000 compounds, 0.17% hits. AID 1016, 2008;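 active = activation factor of 2 or more at 20 µM, a signal rise over negative controls twice the positive control's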
mIAP act: activators of mouse IAP, primary screen, biochemical, luminescence, uHTS | activation factor at 10 µM | muIAP, CDP-Star luminescence, 30 min; stronger effect = higher value; 1 = vehicle-only enzyme signal, 0 = enzyme-free wells | 330,000 compounds, 0.24% hits;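 active = activation factor of at least 2 at 20 µM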
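also added = chemiluminescent substrate CDP-Star | test system = mouse IAP enzyme | signal = chemiluminescence readout | compound = DMSO-dissolved test compounds | incubation = 30 min at room temperature | benchmarks = DMSO wells, no-enzyme wells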
mIAP inh confirm: inhibitors of mouse IAP, confirmation, biochemical, luminescence, single concentration. purified mouse IAP, CDP-Star luminescence, 30 min. inhibition, % at 10 µM. 11,000 compounds, 4.7% hits. shares compounds with mIAP inh;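 active = inhibition of at least 40% at 10 µM in either of the two replicates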
Large screens that a line does not name were inactive (follow-up assays come after a bar, where shown).

O=C(CNS(=O)(=O)c1ccc([N+](=O)[O-])cc1)N/N=C/c1ccc(O)cc1O	mIAP inh 40.3 (no result: bIAP inhibitor, bIAP activator) | mIAP inh confirm 42.3
CCOC(=O)C1Nc2ccc(OC(F)(F)F)cc2C2C=CCC12 (stereo unspecified)	none (no result: bIAP inhibitor, bIAP activator)
COc1ccccc1CN1C(=NC(=O)CCC2CCCC2)SC2CS(=O)(=O)CC21 (stereo unspecified)	none (no result: bIAP inhibitor, bIAP activator)
C[C@H](CO)N1C[C@H](C)[C@@H](CN(C)C(=O)Nc2ccccc2)Oc2ccc(NC(=O)Nc3ccc4c(c3)OCO4)cc2C1=O	mIAP act 3 (no result: bIAP inhibitor, bIAP activator) | mIAP inh confirm inactive
CC(=O)c1ccc2c(c1)C1C=CCC1C(C(=O)O)N2 (stereo unspecified)	mIAP inh 47.3 | mIAP inh confirm 58.6
COC(=O)c1ccccc1NCc1cc(=O)oc2cc(O)c(O)cc12	mIAP inh 43.7 (no result: bIAP inhibitor, bIAP activator) | mIAP inh confirm 44.4
CCCCNC(=O)NNC(=O)c1ccco1	none
Cc1ccc2[nH]c(=O)c(C(c3nnnn3CC3CCCO3)N3CCc4ccccc4C3)cc2c1 (stereo unspecified)	mIAP inh 70.2 | mIAP inh confirm 74.2
O=C1NC(=Nc2ccc3ccccc3c2)S/C1=C/c1ccco1	mIAP inh 56 | mIAP inh confirm 57
COc1ccc(C)cc1NC(=O)C1CCCN1S(=O)(=O)c1ccccc1F (stereo unspecified)	none (no result: bIAP inhibitor, bIAP activator)
CCn1cc(CNCc2cn(-c3ccccc3C)nc2-c2ccc(OC)c(F)c2)cn1	none
O=C(CCC1CCCCC1)Nc1nccs1	none
Cc1ccc(S(=O)(=O)N(C)CC(=O)OCC(=O)NC(c2ccccc2)c2ccccc2)cc1	none
CC(C)C1Nc2ccc(S(N)(=O)=O)cc2C2C=CCC21 (stereo unspecified)	mIAP inh 48.1 | mIAP inh confirm 44.9
CC(/C=N/n1c(-c2ccco2)n[nH]c1=S)=C\c1ccco1	mIAP inh 49.9 | mIAP inh confirm 51.7
C#CCOCCOCCOCCNc1nc(N2CCN(C(=O)CCCCCCCCCCNC(=O)[C@@H](CCSC)n3cc(CCO)nn3)CC2)nc(N2CCN(C(=O)CCCCCCCCCCNC(=O)[C@@H]([C@H](C)O)n3cc(C)nn3)CC2)n1	none (no result: bIAP inhibitor, bIAP activator)
CCc1ccc(NC(=O)NCC2CCN(Cc3cccc(Cl)c3)CC2)cc1	mIAP act 3.1 (no result: bIAP inhibitor, bIAP activator) | mIAP inh confirm inactive
CCCCN1C(=O)/C(=C/C=C2\N(C)c3ccccc3C2(C)C)SC1=S	mIAP inh 51 (no result: bIAP inhibitor) | mIAP inh confirm 43
Brc1ccc(C2Nc3cccc4cccc(c34)N2)o1	mIAP inh 44 | mIAP inh confirm 53
O=C1NN(c2cccc(Br)c2)C(=O)/C1=C/c1ccc(-c2cc([N+](=O)[O-])ccc2O)o1	mIAP inh 45.2 (no result: bIAP inhibitor, bIAP activator) | mIAP inh confirm 47.0
CCN(CC)S(=O)(=O)c1cccc(NC(=O)CC2CCCC2)c1	none (no result: bIAP inhibitor, bIAP activator)
C/C(=C\c1ccccc1)CN1CCN(C(C)C)C(CCO)C1 (stereo unspecified)	none (no result: bIAP inhibitor, bIAP activator)
COc1ccccc1OC(=O)c1cc2ccccc2oc1=O	none (no result: bIAP inhibitor, bIAP activator)
CSCC[C@H](NS(=O)(=O)c1ccc(C)cc1)C(=O)N1CCC(C(=O)N[C@H](C(=O)O)c2ccccc2)CC1	none (no result: bIAP inhibitor, bIAP activator)
Cc1cc(C)c(OCC(=O)OCC(=O)N(C)C2CCS(=O)(=O)C2)c(C)c1 (stereo unspecified)	none (no result: bIAP inhibitor, bIAP activator)
COc1ccc(N(C(=O)C2CSC(=O)C2)C(C(=O)NC(C)(C)C)c2ccncc2)cc1 (stereo unspecified)	none
O=C(NC[C@@H]1CC[C@@H](Cc2ccc(-c3ccccc3)cc2)O1)Nc1ccc(Br)cc1	mIAP act 4.25 (no result: bIAP inhibitor, hIAP act, hIAP inh, bIAP activator) | mIAP inh confirm inactive
CSC1=NSC2=NC(=O)/C(=C/c3coc4ccc(O)cc4c3=O)C(=N)N12	mIAP inh 56 | mIAP inh confirm 55
Cc1ccccc1CN1CCC(CNC(=O)Nc2ccc(F)cc2F)CC1	none (no result: bIAP inhibitor, bIAP activator)
COc1ccccc1CNc1ncc(-c2ccccc2)n1C	none (no result: bIAP inhibitor, bIAP activator)
O=C1C=C(O)c2c(O)cc(O)c(O)c2C1=O	mIAP inh 69.0 (no result: bIAP inhibitor, bIAP activator) | mIAP inh confirm 55.4
CCCCC(=O)NC(=S)NNC(=O)CCc1ccccc1	none (no result: bIAP inhibitor, bIAP activator)
O=C(Nc1ccc(C(=O)N2CCCCC2)cc1)Nc1cccc(Cl)c1	mIAP act 2.7 (no result: bIAP inhibitor, bIAP activator) | mIAP inh confirm inactive
Cc1ccc(NC(=O)NCC2CCN(Cc3cc(C)ccc3Cl)CC2)c(C)c1	mIAP act 4.9 | mIAP inh confirm inactive
O=C(c1c(O)cc(O)cc1O)C1c2c(cc(O)c3c2O[C@H](c2ccc(O)cc2)[C@@H](O)C3)OC1c1ccc(O)cc1 (stereo partly specified)	mIAP inh 58 (no result: bIAP inhibitor, bIAP activator) | mIAP inh confirm 47
C[C@H](CO)N1C[C@H](C)[C@@H](CN(C)S(=O)(=O)c2ccc(F)cc2)Oc2ccc(NC(=O)Nc3ccc(C(F)(F)F)cc3)cc2C1=O	none (no result: bIAP inhibitor, bIAP activator)
COc1cccc(/C=N/NC(=O)CNC(=O)COc2ccccc2)c1O	none (no result: bIAP inhibitor, bIAP activator)
COc1ccc(C(=O)Nc2cccc(C)c2)cc1S(=O)(=O)N1CCOCC1	none
CCC1=NN2C(=N)/C(=C\c3ccc(SCc4ccco4)o3)C(=O)N=C2S1	mIAP inh 74 | mIAP inh confirm 72
O=C(Cn1c(CSc2ccccc2)nc2ccccc21)Nc1ccccc1	none (no result: hIAP act, mIAP inh, hIAP inh, mIAP act)
CN(CC(=O)Nc1ccccc1Sc1ccccc1)Cc1nc2ccccc2c(=O)[nH]1	none
O=C1CNC(=S)N1CCc1ccc(O)c(O)c1	mIAP inh 77 (no result: bIAP inhibitor, bIAP activator) | mIAP inh confirm 81
C#CCOCCOCCOCCNc1nc(N2CCOCC2)nc(N2CCN(C(=O)CCCCCCCCCCNC(=O)[C@H]([C@@H](C)CC)n3cc(CCCCN=C(N)N)nn3)CC2)n1	mIAP act 2.5 (no result: bIAP inhibitor, bIAP activator) | mIAP inh confirm inactive
O=C(O)COc1ccc(/C=C/c2nc(-c3ccccc3O)n[nH]2)cc1	mIAP inh 51.5 (no result: bIAP inhibitor, bIAP activator) | mIAP inh confirm 62.2
C/C(=N\NC(=O)CC#N)c1cc2ccc(O)cc2oc1=O	mIAP inh 43 | mIAP inh confirm 48
CC[C@@H]1C=C(C(=O)O)[C@H](c2cccc(C)c2)N1S(=O)(=O)c1ccc(C)cc1	none (no result: bIAP inhibitor, bIAP activator)
COc1cc(/C=C/[N+](=O)[O-])ccc1OC(=O)c1cc2ccccc2oc1=O	mIAP inh 58.4 (no result: bIAP inhibitor, bIAP activator) | mIAP inh confirm 48.9
CCOC(=O)c1ccc(-n2c(CCC(=O)O)ccc2-c2ccc(F)cc2)cc1	none (no result: bIAP inhibitor, bIAP activator)
CCC(C(=O)NCCc1c[nH]c2ccc(C)cc12)c1ccccc1 (stereo unspecified)	none (no result: bIAP inhibitor, bIAP activator)
O=C(NCC1CC1(Cl)Cl)Nc1ccc(Cl)c(Cl)c1 (stereo unspecified)	mIAP act 2.9 (no result: bIAP inhibitor, bIAP activator) | mIAP inh confirm inactive
